This is an account of results in ChEMBL document CHEMBL4371061, “Identification of novel triazole inhibitors of Wnt/β-catenin signaling based on the Niclosamide chemotype” (Bioorg Med Chem Lett, 2019).

For assay [1], the system named is SW480. In words: Inhibition of Wnt/beta-catenin signaling pathway in human SW480 whole cell lysate harboring APC mutation assessed as reduction in cyclin D1 protein expression at 5 uM after 18 hrs by Western blot analysis relative to control. The class given is subcellular. Put shortly:
(§1)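 Cells were treated with 5 μM compound in DMSO, or DMSO alone, for 18 h. Cytosolic fraction and whole-cell lysate were immunoblotted for target proteins with β-actin as loading control. Band levels were normalized to β-actin and expressed as percent of the DMSO-treated control.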
On the technique in general: A western blot detects proteins with antibodies after separation by electrophoresis.

In assay [2] the test system is SW480. In words: Inhibition of Wnt/beta-catenin signaling pathway in human SW480 cells cytosol lysate harboring APC mutation assessed as reduction in Axin2 protein expression at 5 uM after 18 hrs by Western blot analysis relative to control. The class given is subcellular. Put shortly: as §1
In assay [3] the test system is SW480. In words: Inhibition of Wnt/beta-catenin signaling pathway in human SW480 cells cytosol lysate harboring APC mutation assessed as reduction in beta-catenin protein expression at 5 uM after 18 hrs by Western blot analysis relative to control. Format: subcellular. Put shortly:
as §1

Assay [4] in a line: Inhibition of Wnt3A-stimulated Wnt/beta-catenin pathway in HEK293 cells transfected with p8xTOPFlash, Renilla luciferase plasmid pRL-TK and pLKO.1 after 8 hrs by Dual topflash luciferase reporter gene assay. The class given is cell-based. The conditions noted are these: Homo sapiens, HEK293, 8 h. Put shortly:
(§2)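 HEK293 cells stably carrying a TOPFlash luciferase reporter and a Renilla luciferase control were stimulated with Wnt3A-conditioned medium and given DMSO or compound (0.04–10 μM) for 8 h. Wnt3A plus DMSO was set as 100%. IC50 was fit from mean ± SEM, n 3. Percent inhibition at the two highest concentrations was given when no full curve was obtained.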
Background: In a reporter assay the amount or activity of a reporter protein is the signal.

The species named for assay [5] is Homo sapiens. Put plainly: Inhibition of Wnt/beta-catenin signaling pathway in human HCT116 cells cytosol lysate harboring beta-catenin mutation assessed as reduction in beta-catenin protein expression at 5 uM after 18 hrs by Western blot analysis relative to control. Format: subcellular. Put shortly: as §1
For assay [6], the species on record is Homo sapiens. Put plainly: Inhibition of Wnt/beta-catenin signaling pathway in human HCT116 whole cell lysate harboring beta-catenin mutation assessed as reduction in c-Myc protein expression at 5 uM after 18 hrs by Western blot analysis relative to control. The class given is subcellular. In short, it runs like this: as §1
The species named for assay [7] is Homo sapiens. In words: Inhibition of Wnt/beta-catenin signaling pathway in human HCT116 cells cytosol lysate harboring beta-catenin mutation assessed as reduction in Axin2 protein expression at 5 uM after 18 hrs by Western blot analysis relative to control. Format: subcellular. In short, it runs like this:
as §1

For assay [8], the species on record is Homo sapiens. In words: Inhibition of Wnt/beta-catenin signaling pathway in human HCT116 whole cell lysate harboring beta-catenin mutation assessed as reduction in survivin protein expression at 5 uM after 18 hrs by Western blot analysis relative to control. The class given is subcellular. Put shortly: as §1
Assay [9] concerns SW480. Put plainly: Inhibition of Wnt/beta-catenin signaling pathway in human SW480 whole cell lysate harboring APC mutation assessed as reduction in survivin protein expression at 5 uM after 18 hrs by Western blot analysis relative to control. The class given is subcellular. Put shortly: as §1
The species entered for assay [10] is Homo sapiens. Put plainly: Inhibition of Wnt/beta-catenin signaling pathway in human HCT116 whole cell lysate harboring beta-catenin mutation assessed as reduction in cyclin D1 protein expression at 5 uM after 18 hrs by Western blot analysis relative to control. The class given is subcellular. Put shortly:
as §1

The target of assay [11] is Frizzled-1 (Homo sapiens) (UniProt Q9UP38). Put plainly: Induction of GFP-tagged Fzd1 (unknown origin) internalization expressed in human U2OS cells at 12.5 after 6 hrs by confocal microscopic method relative to control. Format: cell-based. Put shortly:
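U2OS cells stably expressing Frizzled1-GFP were exposed to compound for 6 h, fixed and imaged by confocal microscopy. Punctate was scored visually against DMSO control: similar to control = 0, trace = 1, moderate = 3, strong = 5.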

The test system of assay [12] is SW480. In words: Inhibition of Wnt/beta-catenin signaling pathway in human SW480 whole cell lysate harboring APC mutation assessed as reduction in c-Myc protein expression at 5 uM after 18 hrs by Western blot analysis relative to control. The class given is subcellular. Put shortly:
as §1

Assay [13] is filed under the species Homo sapiens. In words: Inhibition of Wnt/beta-catenin signaling pathway in human HCT116 whole cell lysate harboring beta-catenin mutation assessed as reduction in survivin protein expression at 5 to 10 uM after 18 hrs by Western blot analysis. Format: subcellular.
The species entered for assay [14] is Homo sapiens. In words: Inhibition of Wnt/beta-catenin signaling pathway in human HCT116 cells cytosol lysate harboring beta-catenin mutation assessed as reduction in Axin2 protein expression at 5 to 10 uM after 18 hrs by Western blot analysis. Format: subcellular.
Assay [15] is filed under the species Homo sapiens. Put plainly: Inhibition of Wnt/beta-catenin signaling pathway in human HCT116 cells cytosol lysate harboring beta-catenin mutation assessed as reduction in beta-catenin protein expression at 5 to 10 uM after 18 hrs by Western blot analysis. Format: subcellular.
For assay [16], the species on record is Homo sapiens. Put plainly: Inhibition of Wnt/beta-catenin signaling pathway in human HCT116 whole cell lysate harboring beta-catenin mutation assessed as reduction in c-Myc protein expression at 5 to 10 uM after 18 hrs by Western blot analysis. Format: subcellular.
For assay [17], the species on record is Homo sapiens. Put plainly: Inhibition of Wnt/beta-catenin signaling pathway in human HCT116 whole cell lysate harboring beta-catenin mutation assessed as reduction in survivin protein expression at 5 to 10 uM after 18 hrs by Western blot analysis.
For assay [18], the system named is HEK293. Put plainly: Inhibition of Wnt3A-stimulated Wnt/beta-catenin pathway in HEK293 cells transfected with p8xTOPFlash, Renilla luciferase plasmid pRL-TK and pLKO.1 at 10 uM after 8 hrs by Dual topflash luciferase reporter gene assay relative to control. Format: cell-based. The conditions noted are these: Homo sapiens. Put shortly: as §2
The subject of assay [19] is HEK293. Put plainly: Inhibition of Wnt3A-stimulated Wnt/beta-catenin pathway in HEK293 cells transfected with p8xTOPFlash, Renilla luciferase plasmid pRL-TK and pLKO.1 at 5 uM after 8 hrs by Dual topflash luciferase reporter gene assay relative to control. Format: cell-based. The conditions noted are these: Homo sapiens. Put shortly:
as §2

Assay [20] has as its system HEK293. In words: Inhibition of Wnt3A-stimulated Wnt/beta-catenin pathway in HEK293 cells transfected with p8xTOPFlash, Renilla luciferase plasmid pRL-TK and pLKO.1 assessed as residual activity at 10 uM after 8 hrs by Dual topflash luciferase reporter gene assay relative to control. The class given is cell-based. Conditions: Homo sapiens. In short, it runs like this:
as §2

The source made the active and inactive calls. No cut-off for these calls is given here.

Sequence of Frizzled-1 (Homo sapiens) (Q9UP38 70-647 limits assumed): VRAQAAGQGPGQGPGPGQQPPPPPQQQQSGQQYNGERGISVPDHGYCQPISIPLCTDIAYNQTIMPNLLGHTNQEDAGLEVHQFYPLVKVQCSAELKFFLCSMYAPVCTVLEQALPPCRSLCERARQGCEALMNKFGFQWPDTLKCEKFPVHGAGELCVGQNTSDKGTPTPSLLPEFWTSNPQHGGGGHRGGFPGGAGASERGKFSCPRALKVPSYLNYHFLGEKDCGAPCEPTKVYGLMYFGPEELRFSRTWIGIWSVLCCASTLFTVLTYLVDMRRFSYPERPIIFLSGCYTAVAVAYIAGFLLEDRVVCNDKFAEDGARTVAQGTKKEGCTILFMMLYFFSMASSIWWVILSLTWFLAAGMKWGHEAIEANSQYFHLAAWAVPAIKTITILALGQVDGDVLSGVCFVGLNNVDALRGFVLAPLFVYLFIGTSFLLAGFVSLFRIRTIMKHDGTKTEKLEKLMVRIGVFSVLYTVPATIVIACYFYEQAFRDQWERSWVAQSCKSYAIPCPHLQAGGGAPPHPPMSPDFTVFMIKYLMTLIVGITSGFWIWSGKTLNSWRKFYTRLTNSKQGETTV

In the case of `O=[N+]([O-])c1ccc(-c2nnc(-c3cc(Cl)ccc3O)[nH]2)cc1`, the inhibition in the assay with SW480 [1] came to 70%; in the assay on SW480 [2], 44%; in the assay on SW480 [3], 67%; in the assay filed under Homo sapiens [5], 59%; in the assay listed under Homo sapiens [6], 2%; in the assay listed under Homo sapiens [7], 75%. Further, the inhibition in the assay filed under Homo sapiens [8] is 38%; in the assay with SW480 [9], 38%; in the assay listed under Homo sapiens [10], 20%; in the assay on SW480 [12], 2%. Further, the IC50 in [4] is 1410 nM. The molecule also showed a score in assay [11] of 4.

Take `Oc1ccc(Cl)cc1-c1nnc(-c2ccc(F)cc2)[nH]1`: the IC50 in assay [4] came to 1910 nM. In assay [11], this molecule displayed a score of 1.

As to `Oc1ccc(Cl)cc1-c1nnc(-c2ccccc2)[nH]1`, in assay [4], the IC50 amounted to 4020 nM. Further, the inhibition result in the assay filed under Homo sapiens [13], in the assay filed under Homo sapiens [14], in the assay listed under Homo sapiens [15], in the assay listed under Homo sapiens [16] and in the assay listed under Homo sapiens [17] was “Active” each time. This molecule also gave a score in assay [11] of 0.

Take `O=C(NCc1ccc([N+](=O)[O-])cc1)c1cc(Cl)ccc1O`: the figures for the inhibition in the assay on HEK293 [18] and with HEK293 [19] were 43% and 3%, respectively. The same molecule registered a score in assay [11] of 0.

In the case of `Oc1ccc(Cl)cc1-c1nnc(-c2ccc(C(F)(F)F)cc2)[nH]1`, the inhibition in the assay on SW480 [1] worked out at 76%; in the assay on SW480 [2], 58%; with SW480 [3] it was 72%; in the assay listed under Homo sapiens [5], 6%; in the assay listed under Homo sapiens [6], 3%; in the assay filed under Homo sapiens [7], 68%. Further, the inhibition in the assay listed under Homo sapiens [8] amounted to 44%; in the assay on SW480 [9], 56%; in the assay filed under Homo sapiens [10], 17%; with SW480 [12] it was 2%. In assay [4], the IC50 was 2880 nM. Further, the score in [11] was found to be 2.

For the molecule `O=[N+]([O-])c1ccc(-c2nnc(-c3cc(Cl)ccc3O)[nH]2)c(Cl)c1`, the inhibition with SW480 [1] was found to be 57%; with SW480 [2], 47%; in the assay with SW480 [3] it was 69%; in the assay listed under Homo sapiens [5], 34%; in the assay filed under Homo sapiens [6], 3%; in the assay listed under Homo sapiens [7], 68%. Moreover, the inhibition in the assay listed under Homo sapiens [8] was 38%; in the assay on SW480 [9] it was 43%; in the assay listed under Homo sapiens [10] it was 22%; in the assay on SW480 [12] it was 4%. In addition, the midpoint of inhibition in [4], the IC50, lay at 1840 nM. In assay [11], this molecule came in with a score of 5.

For the molecule `COc1ccc(-c2nnc(-c3cc(Cl)ccc3O)[nH]2)cc1`, the figures for the inhibition in the assay with HEK293 [18] and with HEK293 [19] were 60% and 14%, respectively. In assay [11], the score was 0.

For the molecule `O=C(NC(=O)c1cc(Cl)ccc1O)c1ccc([N+](=O)[O-])cc1`, the Activity in the assay on HEK293 [20] amounted to 153%. Also, the score in assay [11] worked out at 0.

Consider `O=C(Nc1ccc([N+](=O)[O-])cc1Cl)c1cc(Cl)ccc1O` [NICLOSAMIDE], for which the inhibition with SW480 [1] was found to be 45%; with SW480 [2], 29%; in the assay on SW480 [3], 74%; in the assay listed under Homo sapiens [5] it was 46%; in the assay filed under Homo sapiens [6] it was 1%; in the assay listed under Homo sapiens [7] it was 35%. For the same molecule, the inhibition in the assay listed under Homo sapiens [8] is 44%; in the assay with SW480 [9], 41%; in the assay filed under Homo sapiens [10] it was 28%; in the assay with SW480 [12], 3%. The IC50 in assay [4] worked out at 340 nM. The score in assay [11] came out at 5.

As a reminder, the inhibition is the change of the read-out against control, counted positive when it falls. The IC50 is the concentration needed to halve the response being measured.
